Experimental data reported in publication PMC5634614 (Molecular imaging and biology : MIB : the official …, 2017).
Like-named read-outs stand apart in the source and are kept apart here.

Tests used:
Plasma protein binding = format: in vitro ADME
TSPO [1] = target: T1, TSPO (Rattus norvegicus, UniProt P16257); assay: Radioligand displacement of [3H]PK11195 in C6 glioma cell lysate; format: binding; conditions: for TSPO binding affinity, fold greater than 1 (DPA-714): relative to 1 (DPA-714); for TSPO binding affinity, fold greater than 2 (VUIIS1008): relative to 2
[2] = target: mitochondrial TSPO (mTSPO) (Mus musculus, UniProt P50637); assay: 2D 1H-15N HSQC NMR titration of TSPO with ligands; format: binding; conditions: 5.0 mM ligand, 0.2 mM TSPO in DPC
How it was run: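 15N-labeled mitochondrial TSPO was expressed in E. coli BL21(DE3) in M9 minimal medium, then solubilized and purified in DPC detergent. 2D 1H-15N HSQC spectra were recorded with and without ligand (5.0 mM) on an 800-MHz spectrometer at 42 °C. Samples held 0.2 mM TSPO in ~2 % (w/v) DPC, 25 mM MES pH 6.0 and 100 mM NaCl.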

[3] = target: C6-2B mitochondria (rat glioma); conditions: C6-2B mitochondria (rat glioma) with [3H]PK11195; ref [28]; cited from earlier work
TSPO [4] = target: T1, TSPO; conditions: n = 5, prior study, ref [18], [19], cited from earlier work
TSPO [5] = target: T1, TSPO; conditions: ref [18], [19], cited from earlier work

For `CCc1cc(C)n2nc(-c3ccc(OCCF)cc3)c(CC(=O)N(CC)CC)c2n1` [3B, N,N-diethyl-2-(5-ethyl-2-(4-(2-fluoroethoxy)phenyl)-7-methylpyrazolo[1,5-a]pyrimidin-3-yl)acetamide], the “unbound fraction compared with DPA-714” value (Plasma protein binding) was “lower unbound fraction than DPA-714”, the “unbound fraction, difference compared with 3A” value (Plasma protein binding) was 0.54% and the IC50 (TSPO [1]) was 19.4 pM. For the same compound, the Ki (TSPO [1]) was 9.47 pM, the “TSPO binding affinity, fold greater than 1 (DPA-714)” value (TSPO [1]) was 500 fold and the “TSPO binding affinity, fold greater than 1 (DPA-714)” value (TSPO [1]; listed as VUIIS1009B) was “approximately 500 fold”. For the same compound, the “TSPO binding affinity, fold greater than 2 (VUIIS1008)” value (TSPO [1]) was 20 fold and the “saturation of ligand-bound state of TSPO (HSQC)” value [2] was “completely saturated the ligand-bound state”.
In the case of `CCC(C)N(C)C(=O)c1cc2ccccc2c(-c2ccccc2Cl)n1` (stereo not shown) [[^3H]PK11195], the Kd [3] is listed as 5730 ± 2380 pM.
In the case of `CCc1cc(CC)n2nc(-c3ccc(OCC[18F])cc3)c(CC(=O)N(CC)CC)c2n1` [[^18F]VUIIS1008, 2-(5,7-diethyl-2-(4-(2-[(18)F]fluoroethoxy)phenyl)pyrazolo[1,5-a]pyrimidin-3-yl)-N,N-diethylacetamide], the “VT (total distribution volume from kinetic parameters)” value (TSPO [4]; brain) is listed as 4.210 ± 1.612, the k1 (TSPO [4]; brain) is listed as 0.881 ±0.392 and the k1/k2 (TSPO [4]; brain) is listed as 0.855 ± 0.325. The k2 (TSPO [4]; brain) was 2.078 ± 1.666, the k3 (TSPO [4]; brain) was 0.172 ± 0.070 and the “k3/k4 (binding potential, BPND)” value (TSPO [4]; brain) was 4.435 ± 1.387. The k4 (TSPO [4]; brain) was 0.037 ± 0.004, the “VT (total distribution volume from kinetic parameters)” value (TSPO [4]; tumor) was 25.224 ± 10.035 and the k1 (TSPO [4]; tumor) was 0.709 ± 0.306. The k1/k2 (TSPO [4]; tumor) was 1.902 ± 0.816, the k2 (TSPO [4]; tumor) was 0.442 ± 0.101 and the k3 (TSPO [4]; tumor) was 0.113 ±0.013. The “k3/k4 (binding potential, BPND)” value (TSPO [4]; tumor) was 12.634 ± 1.406, the k4 (TSPO [4]; tumor) was 0.009 ± 0.002 and the “enhancement in TSPO affinity compared to 1” value (TSPO [5]; prior studies) was 36 fold.
In the case of `CCc1cc(C)nc2c(CC(=O)N(CC)CC)c(-c3ccc(OCCF)cc3)nn12` [3A, N,N-diethyl-2-(7-ethyl-2-(4-(2-fluoroethoxy)-phenyl)-5-methylpyrazolo[1,5-a]pyrimidin-3-yl)acetamide], the “unbound fraction compared with DPA-714” value (Plasma protein binding) is reported as “lower unbound fraction than DPA-714”, the IC50 (TSPO [1]) is reported as 14.4 pM and the Ki (TSPO [1]) is reported as 7.04 pM. The “TSPO binding affinity, fold greater than 1 (DPA-714)” value (TSPO [1]) was 500 fold, the “TSPO binding affinity, fold greater than 1 (DPA-714)” value (TSPO [1]; listed as VUIIS1009A) was “approximately 500 fold” and the “TSPO binding affinity, fold greater than 2 (VUIIS1008)” value (TSPO [1]) was 20 fold.
For `CCc1cc(CC)n2nc(-c3ccc(OCCF)cc3)c(CC(=O)N(CC)CC)c2n1` [VUIIS1008], the IC50 (TSPO [5]; previously reported) is listed as 300 pM.
